Experimental data as given in ChEMBL document CHEMBL1127678, “Dianilinophthalimides: potent and selective, ATP-competitive inhibitors of the EGF-receptor protein tyrosine kinase” (J Med Chem, 1994).

Experiments:
[1] = biological target: Proto-oncogene tyrosine-protein kinase Src (Homo sapiens, UniProt P12931); experiment: Inhibitory activity against c-src tyrosine kinase
[2] = biological target: Tyrosine-protein kinase ABL (Homo sapiens, UniProt P00519+P42684); experiment: Inhibitory activity against v-abl tyrosine kinase; format: protein assay
[3] = biological target: Protein kinase C (PKC); experiment: Inhibitory activity was determined against protein kinase C (PKC) from porcine brain; design: species or system Sus scrofa
[4] = biological target: Epidermal growth factor receptor (Homo sapiens, UniProt P00533); experiment: Inhibitory activity against recombinant tyrosine kinase EGF-R (EGF-R ICD)
[5] = biological target: cAMP-dependent protein kinase alpha-catalytic subunit (Oryctolagus cuniculus, UniProt Q95J97); experiment: Inhibitory activity was determined against protein kinase A (PKA) of rabbit
Method in brief: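 PKA from rabbit muscle, kemptide (0.1 mg/mL) as substrate; compounds in DMSO (1% final).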

[6] = biological target: T1, Platelet-derived growth factor receptor (Mus musculus, UniProt P05622+P26618); experiment: (§1) Inhibition of PDGF-dependent autophosphorylation of PDGF-R in mouse BALB/c3T3 cells; format: functional, cell-based
[7] = biological target: T1, Platelet-derived growth factor receptor; experiment: as §1; format: functional, cell-based; remark: listed apart in the source
Method in brief: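 Confluent BALB/c 3T3 cells (collagen-coated wells, 3–5 days, no medium change) in DMEM with 1 mg/mL BSA; serially diluted compound for 2 h, then PDGF 50 ng/mL for 10 min. Cells were methanol-fixed, and phosphotyrosine was detected by ELISA (anti-pTyr 4G10, ABC-AP, p-nitrophenyl phosphate, 405 nm).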

[8] = Inhibition of BALB/MK mouse epidermal keratinocyte proliferation; format: functional
Method in brief: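 Mouse BALB/MK keratinocytes (EGF-dependent; kept in calcium-free DMEM/HAM's F12 1:1 with 5% FCS and EGF 5 ng/mL), 10^4 cells/well, seeded and incubated overnight. Serial dilutions added in DMSO (1% final), then 5-day incubation. Cell number by methylene blue staining.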

Chain of Proto-oncogene tyrosine-protein kinase Src (P12931 2-536 limits assumed): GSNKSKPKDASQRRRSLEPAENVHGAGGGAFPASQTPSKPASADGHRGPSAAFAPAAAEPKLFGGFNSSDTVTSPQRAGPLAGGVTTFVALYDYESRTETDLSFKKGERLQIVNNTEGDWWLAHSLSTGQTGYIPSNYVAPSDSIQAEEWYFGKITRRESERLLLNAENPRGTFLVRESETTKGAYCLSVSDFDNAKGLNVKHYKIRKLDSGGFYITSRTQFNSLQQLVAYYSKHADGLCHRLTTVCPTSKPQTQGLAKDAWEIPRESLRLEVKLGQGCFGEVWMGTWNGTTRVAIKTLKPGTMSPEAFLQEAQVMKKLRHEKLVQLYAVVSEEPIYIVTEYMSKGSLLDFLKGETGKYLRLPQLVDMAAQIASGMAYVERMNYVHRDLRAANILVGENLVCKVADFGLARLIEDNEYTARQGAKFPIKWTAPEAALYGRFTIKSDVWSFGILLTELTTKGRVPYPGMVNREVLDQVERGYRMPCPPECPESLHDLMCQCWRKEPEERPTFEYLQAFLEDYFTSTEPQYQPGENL
Chain of Epidermal growth factor receptor (P00533 whole entry): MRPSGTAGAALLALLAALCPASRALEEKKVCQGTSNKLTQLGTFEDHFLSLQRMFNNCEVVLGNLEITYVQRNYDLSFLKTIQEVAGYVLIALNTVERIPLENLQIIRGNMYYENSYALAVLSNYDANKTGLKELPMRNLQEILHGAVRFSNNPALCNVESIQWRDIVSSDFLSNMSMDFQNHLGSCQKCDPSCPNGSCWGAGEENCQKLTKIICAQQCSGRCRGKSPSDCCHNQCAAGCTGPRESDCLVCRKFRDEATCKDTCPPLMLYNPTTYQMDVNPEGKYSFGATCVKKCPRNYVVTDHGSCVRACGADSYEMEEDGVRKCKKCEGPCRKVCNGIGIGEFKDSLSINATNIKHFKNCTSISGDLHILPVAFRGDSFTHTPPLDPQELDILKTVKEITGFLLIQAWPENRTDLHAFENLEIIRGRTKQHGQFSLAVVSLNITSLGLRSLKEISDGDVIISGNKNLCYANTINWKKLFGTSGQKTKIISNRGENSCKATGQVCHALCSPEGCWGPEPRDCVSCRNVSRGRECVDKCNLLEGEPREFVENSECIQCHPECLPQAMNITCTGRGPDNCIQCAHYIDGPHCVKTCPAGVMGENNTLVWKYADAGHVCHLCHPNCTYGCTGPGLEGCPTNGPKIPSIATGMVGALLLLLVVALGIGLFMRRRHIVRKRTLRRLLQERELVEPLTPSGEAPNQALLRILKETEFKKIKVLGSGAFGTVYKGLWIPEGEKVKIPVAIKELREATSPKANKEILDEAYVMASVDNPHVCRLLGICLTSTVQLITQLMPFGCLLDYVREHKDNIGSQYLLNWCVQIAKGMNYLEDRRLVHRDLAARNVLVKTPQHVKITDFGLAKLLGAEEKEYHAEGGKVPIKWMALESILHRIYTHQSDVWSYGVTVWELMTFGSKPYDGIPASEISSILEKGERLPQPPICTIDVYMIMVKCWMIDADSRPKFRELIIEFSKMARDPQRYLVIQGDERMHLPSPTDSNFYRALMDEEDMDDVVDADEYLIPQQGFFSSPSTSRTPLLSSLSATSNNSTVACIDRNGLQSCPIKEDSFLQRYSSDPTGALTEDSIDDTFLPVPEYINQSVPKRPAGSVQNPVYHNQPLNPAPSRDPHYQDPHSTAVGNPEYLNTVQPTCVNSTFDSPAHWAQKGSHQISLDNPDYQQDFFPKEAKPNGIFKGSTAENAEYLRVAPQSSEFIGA

O=C1NC(=O)c2cc(NC3CCCCC3)c(NC3CCCCC3)cc21
IC50 [1]: > 50 µM | IC50 [2]: > 50 µM | IC50 [3]: > 100 µM | IC50 [4]: > 50 µM | IC50 [5]: > 500 µM

COC(=O)c1cc(Nc2ccc(F)cc2)c(Nc2ccc(F)cc2)cc1C(=O)OC
IC50 [3]: > 500 µM | IC50 [5]: > 500 µM

COc1ccc(Nc2cc3c(cc2Nc2ccccc2)C(=O)NC3=O)cc1
IC50 [1]: 64 µM | IC50 [6]: > 100 µM | IC50 [2]: > 100 µM | IC50 [3]: > 100 µM | IC50 [5]: > 500 µM

COC(=O)c1cc(Nc2ccccc2)c(Nc2ccccc2)cc1C(=O)OC
IC50 [3]: > 500 µM | IC50 [5]: > 500 µM

O=C1NC(=O)c2cc(Nc3ccccc3)c(Nc3ccccc3)cc21 [DAPH]
IC50 [1]: 16 µM | IC50 [7]: 100 µM | IC50 [2]: > 50 µM | IC50 [3]: 80 µM | IC50 [5]: > 500 µM

O=C1NC(=O)c2cc3c(cc21)N(c1ccccc1)CCN3c1ccccc1
IC50 [1]: > 50 µM | IC50 [2]: > 50 µM | IC50 [3]: 270 µM | IC50 [5]: > 500 µM

O=C1NC(=O)c2cc(Sc3ccccc3)c(Sc3ccccc3)cc21
IC50 [3]: > 50 µM | IC50 [5]: > 500 µM

O=C1NC(=O)C(c2c[nH]c3ccccc23)=C1c1c[nH]c2ccccc12 [RO-316233]
IC50 [2]: 20 µM | IC50 [3]: 0.19 µM

CN(c1ccccc1)c1cc2c(cc1Nc1ccccc1)C(=O)NC2=O
IC50 [1]: 1 µM | IC50 [2]: > 50 µM | IC50 [3]: > 500 µM | IC50 [5]: > 500 µM

CN1C(=O)c2cc(Nc3ccccc3)c(Nc3ccccc3)cc2C1=O
IC50 [6]: > 100 µM | IC50 [3]: > 100 µM | IC50 [5]: > 500 µM

O=C1NC(=O)c2cc(Nc3ccc(-c4ccccc4)cc3)c(Nc3ccc(-c4ccccc4)cc3)cc21
IC50 [6]: > 100 µM | IC50 [3]: > 500 µM | IC50 [5]: > 500 µM

CC(=O)N(c1ccccc1)c1cc2c(cc1Nc1ccccc1)C(=O)NC2=O
IC50 [6]: > 100 µM | IC50 [3]: > 100 µM | IC50 [5]: > 500 µM

Cc1ccc(Nc2cc3c(cc2Nc2ccc(C)cc2)C(=O)NC3=O)cc1
IC50 [1]: > 100 µM | IC50 [6]: > 100 µM | IC50 [2]: > 100 µM | IC50 [3]: > 100 µM | IC50 [5]: > 500 µM

N#Cc1ccc(Nc2cc3c(cc2Nc2ccc(C#N)cc2)C(=O)NC3=O)cc1
IC50 [3]: > 100 µM | IC50 [5]: > 500 µM

O=C1NC(=O)c2cc(Nc3ccc(O)cc3)c(Nc3ccc(O)cc3)cc21
IC50 [1]: 8 µM | IC50 [2]: 12 µM | IC50 [3]: 75 µM | IC50 [5]: > 500 µM

CCN(CC)c1ccc(Nc2cc3c(cc2Nc2ccc(N(CC)CC)cc2)C(=O)NC3=O)cc1
IC50 [1]: > 100 µM | IC50 [2]: > 50 µM | IC50 [3]: > 500 µM | IC50 [5]: > 500 µM

O=C1NC(=O)c2cc(Nc3ccc(I)cc3)c(Nc3ccc(I)cc3)cc21
IC50 [3]: > 500 µM | IC50 [5]: > 500 µM

O=C1NC(=O)c2cc(Nc3ccc(F)cc3)c(Nc3ccc(F)cc3)cc21 [CGP-53353]
IC50 [1]: 50 µM | IC50 [6]: 100 µM | IC50 [2]: > 50 µM | IC50 [3]: 32 µM | IC50 [5]: > 500 µM

CN(c1ccccc1)c1cc2c(cc1N(C)c1ccccc1)C(=O)NC2=O
IC50 [1]: > 100 µM | IC50 [2]: > 50 µM | IC50 [3]: > 500 µM | IC50 [5]: > 500 µM

COc1ccc(Nc2cc3c(cc2Nc2ccc(OC)cc2)C(=O)NC3=O)cc1
IC50 [6]: > 100 µM | IC50 [2]: > 50 µM | IC50 [3]: 460 µM | IC50 [5]: > 500 µM

O=C1c2cc(Nc3ccccc3)c(Nc3ccccc3)cc2C(=O)N1c1ccccc1
IC50 [6]: > 100 µM | IC50 [3]: > 100 µM | IC50 [8]: > 50 µM | IC50 [5]: > 500 µM

O=C1NC(=O)c2c1c1c3ccccc3[nH]c1c1[nH]c3ccccc3c21 [STAUROSPORINE AGLYCON]
IC50 [5]: > 10 µM
